# An excerpt weighted towards active compounds, which were near 9.4% of everything screened.
# CSC inhib: cancer stem cell inhibition; cancer stem cell-like cells viability, luminescence; inhibition, % at 7.5 µM; 300,000 compounds, 1.1% hits; AID 2717; in the data active means inhibition above about 75%; tested in HMLE shEcad cells
# SKKanGAS inh: blocks kanamycin growth of S. pyogenes SKKanGAS strain; inhibition, % at 7.5 µM; AID 1662; 300,000 compounds, 1.3% hits; BacTiter-Glo, 6 h;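 active means mean replicate score, as percent of positive control median, at least 50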;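 further: strain carries kanamycin resistance gene driven by streptokinase promoter and grows in 40 µg/ml kanamycin; loss of luminescence reflects streptokinase promoter inhibition or plain growth inhibition; 0% = median of DMSO wells and 100% = positive control at its reference dose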
# L major viab: inhibitors of Leishmania major promastigote growth. Leishmania major promastigotes, resazurin fluorescence viability. inhibition, % at 10 µM. 200,000 compounds, 9% hits; in the data active means inhibition above about 50%;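 further: promastigotes grown with compound for 44 hours at 28 °C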
# T cruzi repl: blocks replication of Trypanosoma cruzi. T. cruzi beta-gal in NIH3T3, luminescence, 90 h. inhibition, % (concentration not given with the values). 300,000 compounds, 1.4% hits. AID 1885;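 active means mean inhibition across valid replicates above about 55%, limit read from the data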;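 further: signal also drops with host cell toxicity which is not excluded here; 0% = plate median of DMSO wells and 100% = zero luminescence signal; higher percent means less beta-gal luminescence so fewer parasites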
#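 Incubation – ≥90 h infection period, 3 h prior cell attachment · System – NIH/3T3 fibroblasts plus reporter T. cruzi · Doses – compound pinned at 50 nL/well, DMSO · Read-out basis – percent inhibition of parasite-derived β-gal signal · Signal – luminescent β-galactosidase signal after 60 min lysis · Also added – 5000 T. cruzi trypomastigotes/well · Medium – Low-serum DMEM with 2% FBS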
# Beta apoptosis: beta cell apoptosis inhibition; INS-1E cytokine-induced death, ATP luminescence, 48 h; percent of positive-control rescue, neutral wells zero; protection from apoptosis, % (no concentration beside the values); 300,000 compounds, 0.8% hits;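 active means Every replicate reaches about 75%, or at least half do and their mean reaches it too, limit read from the data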;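 further: 0% = cytokine-treated negative control wells and 100% = positive control rescue; higher means more ATP so stronger rescue from cytokine killing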
# Mdm2 MdmX PPI: disrupts the human Mdm2-MdmX interaction | O15151+Q00987 | AID 485346 | inhibition, % at 8 µM | 330,000 compounds, 3% hits | SaOS-2 split-luciferase Mdm2/MdmX complementation, luminescence;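 active means inhibition of at least 50% at 8 µM in the primary screen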
# Target sequence (O15151 whole entry, looked up): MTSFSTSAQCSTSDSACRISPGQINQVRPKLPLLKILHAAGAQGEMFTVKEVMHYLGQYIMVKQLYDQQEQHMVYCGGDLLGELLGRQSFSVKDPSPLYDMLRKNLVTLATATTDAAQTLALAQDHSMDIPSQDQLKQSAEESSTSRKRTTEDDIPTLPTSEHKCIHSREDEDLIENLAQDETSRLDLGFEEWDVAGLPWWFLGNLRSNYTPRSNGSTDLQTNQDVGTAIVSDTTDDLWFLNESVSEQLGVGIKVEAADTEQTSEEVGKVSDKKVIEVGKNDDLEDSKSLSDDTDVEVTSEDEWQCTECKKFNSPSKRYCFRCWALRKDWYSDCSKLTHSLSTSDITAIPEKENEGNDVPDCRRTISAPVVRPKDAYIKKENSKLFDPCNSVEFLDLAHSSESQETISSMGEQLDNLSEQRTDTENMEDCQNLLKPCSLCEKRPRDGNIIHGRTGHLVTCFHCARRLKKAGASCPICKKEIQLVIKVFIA
# Target sequence (Q00987 whole entry, looked up): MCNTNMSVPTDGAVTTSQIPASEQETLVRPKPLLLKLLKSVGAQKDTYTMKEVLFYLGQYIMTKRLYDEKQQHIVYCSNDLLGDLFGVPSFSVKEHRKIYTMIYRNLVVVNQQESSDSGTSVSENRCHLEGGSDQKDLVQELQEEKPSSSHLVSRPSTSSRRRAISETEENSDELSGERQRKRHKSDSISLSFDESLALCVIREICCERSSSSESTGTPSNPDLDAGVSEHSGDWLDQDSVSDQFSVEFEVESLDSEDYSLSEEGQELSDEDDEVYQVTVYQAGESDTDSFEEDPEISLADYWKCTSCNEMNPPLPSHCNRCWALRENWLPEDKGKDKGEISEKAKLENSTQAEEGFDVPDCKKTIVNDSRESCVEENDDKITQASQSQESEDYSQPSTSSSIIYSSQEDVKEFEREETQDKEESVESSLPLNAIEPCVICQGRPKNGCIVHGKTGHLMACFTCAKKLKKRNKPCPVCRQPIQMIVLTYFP
# Numbers without * were called inactive; . = no result given.
SMILES,CSC inhib,SKKanGAS inh,L major viab,T cruzi repl,Beta apoptosis,Mdm2 MdmX PPI
O=[N+]([O-])c1ccc(OCCCCN2CCCCC2)cc1,7.1,-0.7,88.7*,26.4,-8.4,0.8
COc1ccccc1-n1c(=O)c2c3c(sc2n2c(=S)[nH]nc12)CCC3,-4.6,9.9,-3.2,11.0,7.2,11.7
CC(O)CNc1nc2sc3c(c2c(=O)n1Cc1ccco1)CCCCC3 (stereo unspecified),57.3,24.6,.,3.3,90.5*,-25.4
CSCC[C@H](NS(=O)(=O)c1ccc(C)cc1)C(=O)N1CCC(C(=O)N[C@H](C(=O)O)c2ccccc2)CC1,-4.7,-0.2,.,-11.2,-2.8,-24.8
COc1cc2c(C(=O)N3CCN(c4ccccc4C)CC3)c(C)oc2cc1Br,20.1,51.3*,14.7,30.2,-1.3,12.0
CSc1nc2ccc(Nc3nc(N4CCOCC4)nc(N4CCOCC4)n3)cc2s1,.,.,15.3,.,9.7,49.2
O=C(Nc1ccc(Nc2ccncc2)cc1)c1ccc(Nc2ccnc3ccc([N+](=O)[O-])cc23)cc1[N+](=O)[O-],26.7,53.6*,.,-1.6,80.9*,.
COC(=O)C1CCN(Cc2ccc(OCCCN3CCN(c4ccc([N+](=O)[O-])cc4)CC3)cc2)CC1,26.2,-2.0,95.5*,60.9*,3.6,33.9
c1ccc(Cn2c(-c3ccccc3)nc3nc4ccccc4nc32)cc1,.,12.2,84.0*,28.0,11.3,3.2
CCn1c(SCC(=O)N2CCCCCC2)nc2c([nH]c3ccccc32)c1=O,-0.8,12.3,.,28.3,12.0,5.7
CCOC(=O)Cc1csc(NC(=O)CSc2nnc(-c3ccncc3)o2)n1,-4.7,0.6,51.1*,5.6,4.3,-28.7
CCCOc1ccc(C(=O)CCN2CCCCC2)cc1,-6.8,-7.5,89.8*,8.1,-5.7,18.7
CC(C)(C)n1nnnc1C(c1cccs1)N(Cc1cccnc1)Cc1ccccc1Cl (stereo unspecified),41.0,15.0,100.1*,70.6*,.,19.3
CN(C)c1ccc(/C=C2\C(=O)N(c3ccc([N+](=O)[O-])cc3)N=C2N2CCOCC2)cc1,.,.,79.9*,.,.,.
CN1CCN(C(CNC(=O)C(=O)NC2CCCCC2)c2ccc(F)cc2)CC1 (stereo unspecified),.,25.5,.,19.7,-4.6,37.4
CC1CN(CC(O)COC(c2ccc(Cl)cc2)c2ccc(Cl)cc2)CC(C)O1 (stereo unspecified),26.0,-2.9,66.9*,29.5,106.1*,-0.1
O=[N+]([O-])c1ccc(NNC(=S)Nc2ccccc2)cc1,-11.1,8.5,53.2*,19.3,30.5,-22.3

# Source: PubChem BioAssay
